High-throughput results as filed in PubChem BioAssay.
Shown are actives, neighbours in structure and some others; about 4.1% of the full set was active somewhere.
MC4R ag barr: activates human MC4R beta-arrestin recruitment. 360,000 compounds, 0.98% hits. P32245. U2OS MC4R beta-arrestin complementation, luminescence; percent of melanotan II response, DMSO zero. activation, % at 8.9 µM;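 active = activation above a per-plate cutoff, the mean activation of sample wells on that plate plus 3 SD, cut at about 8% in these data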
ATG4B inhibitor: inhibitors of human ATG4B cysteine protease | ATG4B cleavage of LC3-PLA2, NBD-HPC fluorescence, 1 h | inhibition, % at 8.33 µM | Q9Y4P1 | 340,000 compounds, 0.51% hits; in the data active = inhibition above about 40%
Target sequence (Q9Y4P1 whole entry, looked up): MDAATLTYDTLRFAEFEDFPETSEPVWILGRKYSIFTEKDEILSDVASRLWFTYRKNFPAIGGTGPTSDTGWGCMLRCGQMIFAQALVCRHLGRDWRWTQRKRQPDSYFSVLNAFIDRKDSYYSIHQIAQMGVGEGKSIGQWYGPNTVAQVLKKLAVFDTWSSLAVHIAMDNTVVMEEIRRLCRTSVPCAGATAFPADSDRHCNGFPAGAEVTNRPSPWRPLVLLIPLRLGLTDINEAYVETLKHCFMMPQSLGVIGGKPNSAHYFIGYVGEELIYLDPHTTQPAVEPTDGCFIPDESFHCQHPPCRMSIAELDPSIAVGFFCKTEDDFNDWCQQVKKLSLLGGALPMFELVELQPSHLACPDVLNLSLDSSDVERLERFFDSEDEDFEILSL
MC4R antagonist: human MC4R antagonism in cAMP assay; MC4R-expressing cells, MTII-stimulated cAMP, LANCE TR-FRET; inhibition, % at 6.5 µM; 360,000 compounds, 0.48% hits; AID 540295;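 active = inhibition above its plate's cutoff, the mean of tested wells on that plate plus 3 SD, cut at about 29% in these data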
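Material: U2OS-MC4R stable cell line | Reagent: Melanotan II challenge after compound preincubation | Doses: One concentration, 6.5 µM nominal | Incubation: 30-min compound preincubation, 1-h Melanotan II challenge, 1-h detection, room temperature | Signal: TR-FRET cAMP assay | Replicates: One well per compound, no replicates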
SMARCA2 activ: increases SMARCA2 function in MMTV reporter cells; MG213 cells, MMTV-luciferase reporter, dexamethasone, overnight; activation, % at 9.1 µM; 370,000 compounds, 1% hits; AID 652017; in the data active = activation above about 7.8%
MPTP block: inhibitors of mitochondrial permeability transition pore; isolated mouse mitochondria, Ca2+ swelling absorbance, 30 min; inhibition, % at 10 µM; 360,000 compounds, 1.4% hits; AID 602449;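 active = inhibition of 50% or more, scaled per plate between neutral and stimulator controls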
ATG4B confirm: ATG4B (human) inhibition, single-dose confirmed; shares compounds with ATG4B inhibitor; ATG4B protease fluorescent substrate cleavage assay; inhibition, % at 8.33 µM; 320 compounds, 92% hits; in the data active = inhibition above about 39%
PLA2 ctr: counter-screen for ATG4B inhibitors: human phospholipase A2. shares compounds with ATG4B inhibitor. purified PLA2, NBD-C6-HPC fluorescence, 45 min. inhibition, % at 8.33 µM. 1,600 compounds, 66% hits; in the data active = inhibition above about 50%
Target sequence (P04054 whole entry, looked up): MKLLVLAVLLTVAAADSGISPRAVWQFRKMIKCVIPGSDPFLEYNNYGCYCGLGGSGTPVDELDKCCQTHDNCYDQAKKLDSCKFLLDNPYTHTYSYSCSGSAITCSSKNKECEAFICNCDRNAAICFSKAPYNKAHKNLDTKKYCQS
Of the large screens only hits and unclear results are named; the others gave an inactive call (follow-up assays come after a bar, where shown).

Cn1c(-c2ccc3c(c2)OCO3)cnc1NCc1cccc(Cl)c1	ATG4B inhibitor 52.4 (no result: SMARCA2 activ) | PLA2 ctr 57.6
C#CC[N+]1(CC#Cc2ccccc2)CCCC1	none
CC1(C)Cc2c(cnn2-c2ccccc2)-c2c1c1ccccc1n2CC(O)CBr (stereo not given)	ATG4B inhibitor 47.5 | PLA2 ctr 57.2
COc1cc2c(cc1NC(=O)CSc1nnc(-c3ccccc3F)n1-c1ccc(C)cc1)oc1ccccc12	none (no result: MC4R ag barr, ATG4B inhibitor, MC4R antagonist, MPTP block)
Cc1ccc(S(=O)(=O)C2C(=O)N(C)C3(C)CC2c2ccccc2O3)cc1C (stereo not given)	ATG4B inhibitor 79 | PLA2 ctr 85
CC(C)CCNC(=O)C1CCN(c2cncnc2)CC1	none (no result: MC4R ag barr, ATG4B inhibitor, MC4R antagonist, MPTP block)
O=C(NC(=S)Nc1ccc(Cc2ccncc2)cc1)c1ccccc1F	ATG4B inhibitor 52 | PLA2 ctr 56
O=C(Nc1ccc(N2CCCC2)c(Cl)c1)c1ccco1	none
COc1ccc2nc(N3CCCC(C(=O)NCCc4ccc(OC)c(OC)c4)C3)sc2c1 (stereo not given)	none
O=C1NC(c2cccc3ccccc23)Nc2ccc(Cl)cc21 (stereo not given)	ATG4B inhibitor 43.4 | PLA2 ctr 58.7
COC(=O)C1=C(C)N(C)C(=NCc2ccccc2)NC1c1ccccc1C(F)(F)F (stereo not given)	none (no result: MC4R ag barr, ATG4B inhibitor, MC4R antagonist, MPTP block)
Cc1ccccc1Oc1cc(NC(=O)CCCn2nc(C)c([N+](=O)[O-])c2C)cc([N+](=O)[O-])c1	ATG4B inhibitor 66.0 | PLA2 ctr 62.5
CCN1CCN(C(=O)/C(C#N)=C/c2ccc(OC(F)F)cc2)CC1	none
Cn1c(-c2c(N)n(CCCc3ccccc3)c3nc4ccccc4nc23)nc2ccccc21	ATG4B inhibitor 42 (no result: SMARCA2 activ) | PLA2 ctr 52
O=C(NC1CCCCN(Cc2cccc(Cl)c2)C1=O)c1ccc(-c2ccccc2)cc1 (stereo not given)	none (no result: MC4R ag barr, ATG4B inhibitor, MC4R antagonist, MPTP block)
O=C(NCc1c(Cl)cccc1Oc1ccccc1)c1ccccc1	ATG4B inhibitor 47 | PLA2 ctr 57
COc1ccc(C2=NOC(Cn3nc(C(=O)NCc4cccc(Br)c4)cc3-c3ccccc3)C2)cc1 (stereo not given)	ATG4B inhibitor 53.2 | PLA2 ctr 59.5
C#CCNC(=O)C[C@H]1C[C@@]2(C(=O)OC)C(=C[C@H](C(C)(C)C)O[C@@H]2C)N(CCC2=CCCCC2)C1=O	none (no result: MC4R ag barr, ATG4B inhibitor, MC4R antagonist, MPTP block)
CC(C)CN1C(=O)C[C@]2(C(=O)N(C)c3ccc(NS(=O)(=O)C4CC4)cc32)C1c1ccccc1 (stereo not given in full)	none (no result: MC4R ag barr, ATG4B inhibitor, MC4R antagonist, MPTP block)
COC(=O)c1ccc(CSc2nc3ccccc3c(=O)n2-c2ccccc2)o1	ATG4B inhibitor 65.3 | PLA2 ctr 73.3
Cc1c(Cl)c([N+](=O)[O-])nn1CCCC(=O)N(Cc1ccccc1)Cc1ccccc1	ATG4B inhibitor 52 | PLA2 ctr 60
Cc1ccccc1CN(c1ccc(C(=O)N/N=C/c2ccc(OCC(N)=O)cc2)cc1)S(C)(=O)=O	ATG4B inhibitor 46 | PLA2 ctr inactive
NC(=O)c1ccc(C(F)(F)F)n(Cc2cccc(Cl)c2)c1=O	ATG4B inhibitor 44.5 | ATG4B confirm 64.4 | PLA2 ctr inactive
Cc1onc(-c2ccccc2)c1C(=O)NNC(=O)c1ccccc1	none
COC(=O)c1cc2c(c3c4cc(C)ccc4n(S(=O)(=O)c4cccc(C)c4)c13)C(=O)N(Cc1ccc(N(C)C)cc1)C2	none (no result: MC4R ag barr, ATG4B inhibitor, MC4R antagonist, MPTP block)
Cc1cccc2sc(N(CCCN(C)C)C(=O)c3ccc(S(=O)(=O)N4CCc5ccccc5C4)cc3)nc12	none
COc1ccc(-c2csc(NC(=O)c3ccc(C(C)(C)C)cc3)c2C(=O)O)cc1	ATG4B inhibitor 47 (no result: MC4R ag barr, MC4R antagonist, SMARCA2 activ, MPTP block) | PLA2 ctr 53
CC1=CN2C(=N)/C(=C/c3ccc(Sc4ccc(C)cc4)o3)C(=O)N=C2S1	ATG4B inhibitor 43 | PLA2 ctr 56
C=CCn1c(SCC(=O)c2ccccc2)nnc1-c1cc2ccccc2o1	ATG4B inhibitor 61.5 | PLA2 ctr 61.8
C=CCc1ccc(OCC(O)CN2CCCCC2)c(OC)c1 (stereo not given)	none
COc1ccc(C(CC(=O)NCc2ccccc2)C(C)C)cc1 (stereo not given)	ATG4B inhibitor 46.0 | ATG4B confirm 58.5 | PLA2 ctr inactive
Cc1ccccc1C(=O)NC(=S)Nc1ccc(Cc2ccncc2)cc1	ATG4B inhibitor 46 | PLA2 ctr inactive
CCC(C)[C@H](Nc1nc(-c2ccccc2)nc2c1oc1ccccc12)C(=O)O (stereo not given in full)	ATG4B inhibitor 44.1 | PLA2 ctr 54.4
O=C(/C=C/c1ccc(Cl)cc1)N1CCN(c2c(Cl)cccc2[N+](=O)[O-])CC1	ATG4B inhibitor 44 | PLA2 ctr inactive
CCOc1ccc(C(=O)N/N=C(/C)C2C(=O)c3ccccc3C2=O)cc1	none
O=S(Cc1ccccc1)CC(O)(c1ccc(Cl)cc1)c1ccc(Cl)cc1 (stereo not given)	ATG4B inhibitor 55.0 | PLA2 ctr 60.2
Cc1sc2nc(C3CC3)nc(N3CCN(C(=O)c4ccc(Cl)cc4)CC3)c2c1C	ATG4B inhibitor 50.1 | PLA2 ctr 68.9
Cc1c(Cl)c([N+](=O)[O-])nn1CCCC(=O)N1CCN(c2ccccc2)CC1	none
COc1c(Br)cc(C(N)=O)cc1OCc1ccccc1	ATG4B inhibitor 67 | PLA2 ctr 72
CC1=Nc2cc(C(=O)N3CCCCC3)ccc2Sc2ccc(C)cc21	ATG4B inhibitor 52 | PLA2 ctr inactive
Cc1ccc(C)c(CSc2nnc(-c3cccs3)n2Cc2ccco2)c1	ATG4B inhibitor 83.5 | PLA2 ctr 76.7
Cc1sc2nc(C3CC3)nc(N3CCN(C(=O)c4ccccc4F)CC3)c2c1C	ATG4B inhibitor 54.5 | PLA2 ctr 71.5
Cc1cc2c(c(=O)o1)[C@@]1(C(=O)N(C)c3c(Br)cccc31)C1=C(CCCC1=O)O2	none (no result: MC4R ag barr, ATG4B inhibitor, MC4R antagonist, MPTP block)
CCOC(=O)c1c(C)[nH]c(C(=O)COC(=O)COc2ccccc2C=O)c1C	ATG4B inhibitor 47.4 | ATG4B confirm 55.7 | PLA2 ctr inactive
COC[C@H]1CCCN1c1ccc2c(c1)OCCCN(C1CC1)S2(=O)=O	none (no result: MC4R ag barr, ATG4B inhibitor, MC4R antagonist, MPTP block)
c1ccc(-c2ccc(C3=Nn4c(nnc4-c4ccccn4)SC3)cc2)cc1	none (no result: MC4R ag barr, ATG4B inhibitor, MC4R antagonist, MPTP block)
Cc1ccc(NC(=O)C2CCN(c3nnc(-n4cccc4)s3)CC2)c(C)c1	none (no result: MC4R ag barr, ATG4B inhibitor, MC4R antagonist, MPTP block)
CCOc1ccc(-c2cc(NC(=O)c3c(F)cccc3F)c(C(=O)O)s2)cc1	ATG4B inhibitor 92 | PLA2 ctr 94
CC(=O)N1C[C@@H](CO)[C@@H](N(C)C(=O)Nc2cccc3ccccc23)C[C@H]1c1ccccc1	none (no result: MC4R ag barr, ATG4B inhibitor, MC4R antagonist, MPTP block)
COc1ccc(Cn2cc(CN3[C@H](C)COc4cc(Br)ccc4S3(=O)=O)nn2)cc1	none (no result: MC4R ag barr, ATG4B inhibitor, MC4R antagonist, MPTP block)
